Measurements as given in ChEMBL document CHEMBL1770105, “Discovery and evaluation of pyrazolo[1,5-a]pyrimidines as neuropeptide Y1 receptor antagonists” (Bioorg Med Chem Lett, 2011).
pIC50, pKi: −log10 of the molar value. Active and inactive are the calls of the source. The rule behind the calls is not given here.

How the values were obtained:
[1] = target: T1, Neuropeptide Y receptor type 1 (Homo sapiens, UniProt P25929); test: Displacement of [125I]-PYY from human recombinant NPY Y1 receptor overexpressed in membrane of Sf9 cells
T1 sequence (P25929 whole entry): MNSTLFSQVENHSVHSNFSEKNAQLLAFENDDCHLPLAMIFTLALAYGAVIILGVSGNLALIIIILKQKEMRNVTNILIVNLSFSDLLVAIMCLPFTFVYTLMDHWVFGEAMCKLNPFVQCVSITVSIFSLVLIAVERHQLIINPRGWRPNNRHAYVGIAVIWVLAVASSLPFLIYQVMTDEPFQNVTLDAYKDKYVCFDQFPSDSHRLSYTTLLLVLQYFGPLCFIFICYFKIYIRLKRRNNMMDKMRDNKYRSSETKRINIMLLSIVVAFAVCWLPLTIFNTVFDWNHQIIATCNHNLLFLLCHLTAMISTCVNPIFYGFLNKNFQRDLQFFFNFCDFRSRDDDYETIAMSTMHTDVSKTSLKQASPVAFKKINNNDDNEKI
Method in brief: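 Human Y1 receptor: 125I-PYY displacement on Sf9 membranes overexpressing recombinant hY1R. Ki values are single determinations run in triplicate.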

[2] = target: T1, Neuropeptide Y receptor type 1; test: Antagonist activity at NPY Y1 receptor in human SK-N-MC cells assessed as inhibition of NPY-induced calcium mobilization by FLIPR assay; format: functional, cell-based
Method in brief: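 SK-N-MC neuroblastoma cells plated at 25,000/well 4 days ahead, loaded with Fluo-3 for 1 h in 5% CO2, washed and resuspended in assay buffer (5 mM KCl, 115 mM NaCl, 0.96 mM NaH2PO4, 1 mM MgSO4, 2 mM CaCl2, 5 mM D-glucose) containing test compound.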

[3] = Plasma clearance in Sprague-Dawley rat at 1 mg/kg, iv and 3 mg/kg, po; format: ADME, organism-based
Method in brief: (§1)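 Overnight-fasted, jugular-vein-cannulated SD rats (water ad libitum) dosed by oral gavage (3 mg/kg in 0.5% methyl cellulose, 2 mL/kg, n = 2) or iv via the jugular vein (1.0 mg/kg in 50% PEG, 1 mL/kg, n = 2).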

[4] = Fraction unbound in Sprague-Dawley rat plasma at 1 mg/kg, iv and 3 mg/kg, po; format: ADME, organism-based
Rattus norvegicus [5] = test: Unbound plasma clearance in Sprague-Dawley rat 1 mg/kg, iv and 3 mg/kg, po; format: ADME, organism-based; settings: in vivo
Rattus norvegicus [6] = test: Antihypertensive activity in Sprague-Dawley rat assessed as inhibition of NPY-induced increase in arterial pressure at 3 mg/kg, iv; format: functional; settings: Artery
Method in brief: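 Overnight-fasted SD rats anesthetized with inactin (100 mg/kg ip), tracheal and femoral arterial/venous cannulae, on a heated pad. Arterial pressure and heart rate recorded every 5 s. NPY given as iv bolus every 15 min. After the third NPY bolus, compound given iv at 3 mg/kg in saline (1 mL/kg), followed by three further NPY injections.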

[7] = Ratio of fraction unbound drug level in brain to plasma in Mdr1a/1b knockout mouse to FVB mouse at 5 mg.kg, sc after 0.5 hrs; format: ADME, organism-based
Method in brief: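 Brain and plasma levels measured in Mdr1a/1b knockout and wild-type FVB mice 0.5 h after a 5 mg/kg sc dose. Brain/plasma ratios calculated from unbound fractions, measured by equilibrium dialysis of brain homogenate and plasma. Result expressed as knockout B/P over FVB B/P.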

[8] = Half life in Sprague-Dawley rat at 1 mg/kg, iv and 3 mg/kg, po; format: ADME, organism-based; settings: in vivo; method in brief: as §1
[9] = Oral bioavailability in Sprague-Dawley rat at 3 mg/kg; format: ADME, organism-based; settings: in vivo; method in brief: as §1
[10] = Ratio of fraction unbound drug level in brain to plasma in Sprague-Dawley rat; format: ADME, cell-free
Method in brief: (§2)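 Brain-to-plasma ratios calculated from unbound fractions. Unbound fraction in brain homogenate and whole plasma of rats or mice measured by equilibrium dialysis.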

[11] = Ratio of fraction unbound drug level in brain to plasma in FVB mouse; format: ADME, cell-free; method in brief: as §2
Rattus norvegicus [12] = test: Antiobesity activity in Sprague-Dawley rat assessed as reduction of NPY-induced food intake at 120 ug, icv after 4 hrs; format: functional, organism-based
Method in brief: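 SD rats with icv cannulae, fed powdered chow ad libitum. Between 10 and 11 am in the light cycle, compound or propylene glycol vehicle co-infused icv with NPY in sterile water over 1 min. Food intake measured over the next 4 h. Crossover design, two treatments 2 days apart.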

Rattus norvegicus [13] = test: Antiobesity activity in overnight fasted Sprague-Dawley rat assessed as decrease in food intake at 40 mg/kg, po followed by food re-feeding after 2 hrs post compound dose measured upto 2 hrs post re-feeding relative to control; format: functional; parameters: scale not given: the % may be the effect or the level left
Method in brief: (§3)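 SD rats housed singly with powdered chow and water, fasted overnight, then dosed po at 40 mg/kg or vehicle (0.5% methyl cellulose in water). Pre-weighed food returned 2 or 4 h post-dose. Intake recorded 2 and 4 h after food was restored, relative to vehicle controls.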

Rattus norvegicus [14] = test: Antiobesity activity in overnight fasted Sprague-Dawley rat assessed as decrease in food intake at 40 mg/kg, po followed by food re-feeding after 4 hrs post compound dose measured up to 2 to 4 hrs post re-feeding; format: functional, organism-based; parameters: dose 40 mg/kg; method in brief: as §3
Rattus norvegicus [15] = test: Neurotoxicity in Sprague-Dawley rat assessed as change in locomotor activity at 40 mg/kg, po; format: toxicity, organism-based; parameters: dose 40 mg/kg, route oral; settings: in vivo
Rattus norvegicus [16] = test: Antiobesity activity in Wistar rat assessed as decrease in nocturnal food intake at 40 mg/kg, po measured every 10 mins for 18 hrs post-dose; format: functional, organism-based; parameters: dose 40 mg/kg
Method in brief: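 Wistar rats acclimated to a continuous food-intake monitoring system. Dosed po at 40 mg/kg or vehicle 30 min before the dark cycle. Intake logged every 10 min for 18 h post-dose. Compared with time-matched vehicle by two-tailed unpaired t-test.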

Rattus norvegicus [17] = test: Neurotoxicity in Wistar rat assessed as change in locomotor activity at 40 mg/kg, po; format: toxicity, organism-based; parameters: dose 40 mg/kg, route oral; settings: in vivo
Plasma = test: Unbound plasma concentration in Sprague-Dawley rat at 40 mg/kg, po after 2 hrs; format: ADME, organism-based; parameters: dose 40 mg/kg, route oral; settings: in vivo
[18] = target: T2, Neuropeptide Y receptor type 2 (Homo sapiens, UniProt P49146); test: Binding affinity to human NPY Y2 receptor
T2 sequence (P49146 whole entry): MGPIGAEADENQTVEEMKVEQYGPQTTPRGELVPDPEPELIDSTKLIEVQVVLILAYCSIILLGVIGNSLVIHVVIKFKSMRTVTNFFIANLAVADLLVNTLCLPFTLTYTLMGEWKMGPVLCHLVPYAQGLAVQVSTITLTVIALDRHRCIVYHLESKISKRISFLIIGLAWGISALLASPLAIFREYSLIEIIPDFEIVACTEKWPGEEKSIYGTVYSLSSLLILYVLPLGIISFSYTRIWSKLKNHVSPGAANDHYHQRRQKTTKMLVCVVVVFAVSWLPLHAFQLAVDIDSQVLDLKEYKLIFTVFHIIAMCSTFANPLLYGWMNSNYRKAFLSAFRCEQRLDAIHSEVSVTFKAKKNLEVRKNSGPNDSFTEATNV

[19] = target: T3, Neuropeptide Y receptor type 5 (Homo sapiens, UniProt Q15761); test: Binding affinity to human NPY Y5 receptor
T3 sequence (Q15761 whole entry): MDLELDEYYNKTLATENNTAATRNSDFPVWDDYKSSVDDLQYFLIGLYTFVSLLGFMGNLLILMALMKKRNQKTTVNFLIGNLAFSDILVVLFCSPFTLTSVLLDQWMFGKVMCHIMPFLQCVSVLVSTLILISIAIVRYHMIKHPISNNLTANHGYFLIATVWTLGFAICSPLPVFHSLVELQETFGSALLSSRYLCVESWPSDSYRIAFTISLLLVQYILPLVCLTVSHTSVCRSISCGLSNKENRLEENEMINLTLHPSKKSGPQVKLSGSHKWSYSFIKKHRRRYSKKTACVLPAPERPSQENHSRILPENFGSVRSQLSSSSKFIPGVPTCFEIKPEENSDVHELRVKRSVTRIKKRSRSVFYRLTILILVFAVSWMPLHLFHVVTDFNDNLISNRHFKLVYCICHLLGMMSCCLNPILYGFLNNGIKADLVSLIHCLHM

[20] = target: T4, Corticotropin-releasing factor receptor 1 (Homo sapiens) (UniProt P34998); test: Binding affinity to CRHR at 10 uM
T4 sequence (whole entry): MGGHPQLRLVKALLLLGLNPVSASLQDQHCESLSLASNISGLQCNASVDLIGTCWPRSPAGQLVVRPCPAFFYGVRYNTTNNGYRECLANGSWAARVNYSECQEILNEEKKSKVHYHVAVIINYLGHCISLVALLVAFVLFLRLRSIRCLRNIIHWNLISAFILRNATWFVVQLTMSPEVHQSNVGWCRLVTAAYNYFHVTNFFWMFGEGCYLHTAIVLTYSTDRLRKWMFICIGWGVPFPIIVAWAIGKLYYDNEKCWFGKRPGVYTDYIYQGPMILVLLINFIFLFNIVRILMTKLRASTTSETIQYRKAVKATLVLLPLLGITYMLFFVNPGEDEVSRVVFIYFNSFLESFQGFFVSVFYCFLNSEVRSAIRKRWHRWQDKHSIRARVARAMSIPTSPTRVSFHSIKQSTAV

Rattus norvegicus [21] = test: Antiobesity activity in overnight fasted Sprague-Dawley rat assessed as decrease in food intake at 40 mg/kg, po followed by food re-feeding after 2 hrs post compound dose measured up to 4 hrs post re-feeding relative to control; format: functional; parameters: scale not given: the % may be the effect or the level left; method in brief: as §3
[22] = Drug level in Sprague-Dawley rat cerebral spinal fluid at 40 mg/kg, po after 2 hrs; format: ADME, organism-based; parameters: dose 40 mg/kg, route oral; settings: cerebrospinal fluid, read-out: Drug uptake
Method in brief: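 Rats dosed 40 mg/kg po were anesthetized with metofane at 2 h post-dose (n = 2). CSF drawn from the cisterna magna with a 26-gauge needle.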

[23] = Drug level in Sprague-Dawley rat brain interstitial fluid at 40 mg/kg, po after 2 hrs; format: ADME, organism-based; parameters: dose 40 mg/kg, route oral; settings: read-out: Drug uptake
Method in brief: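 Rats dosed 40 mg/kg po. Interstitial fluid collected at 2 h from the paraventricular nucleus with microdialysis probes.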

[24] = target: T5, Neuropeptide Y receptor type 1 (Rattus norvegicus, UniProt P21555); test: Displacement of [125I]PYY from rat recombinant NPY Y1 receptor overexpressed in membrane of Sf9 cells
T5 sequence (P21555 whole entry): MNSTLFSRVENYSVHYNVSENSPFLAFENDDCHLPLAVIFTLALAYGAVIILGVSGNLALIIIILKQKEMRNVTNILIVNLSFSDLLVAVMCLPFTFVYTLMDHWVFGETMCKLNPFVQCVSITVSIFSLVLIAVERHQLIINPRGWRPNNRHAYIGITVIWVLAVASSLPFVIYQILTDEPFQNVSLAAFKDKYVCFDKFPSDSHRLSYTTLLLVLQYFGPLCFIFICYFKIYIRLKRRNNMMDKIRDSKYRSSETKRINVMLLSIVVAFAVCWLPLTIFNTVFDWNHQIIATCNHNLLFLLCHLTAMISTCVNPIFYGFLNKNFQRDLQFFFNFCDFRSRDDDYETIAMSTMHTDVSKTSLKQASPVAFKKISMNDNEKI

Structure (SMILES) | pKi [1] | pIC50 [2] | clearance [3] | fraction unbound [4] | CL (Rattus norvegicus [5]) | inhibition in vivo at 3 mg/kg (Rattus norvegicus [6]) | Knockout-to-FVB ratio of unbound brain/plasma ratio [7] | further results
CCCOc1cc(Cl)c(-c2c(C)nn3c(NCCNC4CCOCC4)cc(C)nc23)c(Cl)c1 | 8.10 | 6.68 | 25 mL/min/kg | 0.011 | 2273 mL/min/kg | 0% | – | –
COc1cc(Cl)c(-c2c(C)nn3c(NCCNCC(F)F)cc(C)nc23)c(Cl)c1 | 6.42 | – | – | – | – | – | 2 | –
CCOc1cc(Cl)c(-c2c(C)nn3c(NCCNC4CCOCC4)cc(C)nc23)c(Cl)c1 | 8.52 | 7.82 | 28 mL/min/kg | 0.029 | 996 mL/min/kg | 47% | – | –
Cc1cc(NCCNC2CCCC2)n2nc(C)c(-c3c(Cl)cccc3Cl)c2n1 | 7.42 | – | – | – | – | – | – | –
Cc1cc(C)c(-c2c(C)nn3c(NCCNC4CCCC4)cc(C)nc23)c(C)c1 | 7.68 | – | – | – | – | – | – | –
COc1cc(Cl)c(-c2c(C)nn3c(NCCNC4CCOCC4)cc(C)nc23)c(Cl)c1 | 9.00 | 8.15 | 45 mL/min/kg | 0.059 | 763 mL/min/kg | 92% | 9 | half-life [8]: 1.2 h; bioavailability [9]: 13%; BPR [10]: 0.13; BPR [11]: 0.1; Activity (Rattus norvegicus [12]): Active; Activity (Rattus norvegicus [13]): 12%; Activity (Rattus norvegicus [14]): inactive; Activity (Rattus norvegicus [15]): Non-toxic; Activity (Rattus norvegicus [16]): Active; Activity (Rattus norvegicus [17]): Non-toxic; Cp (Plasma): 95 nM; pIC50 [18]: < 5.00; pIC50 [19]: < 5.00; inhibition [20]: < 50%; Activity (Rattus norvegicus [21]): 12%; concentration at 2 h [22]: 26 nM; concentration at 2 h [23]: 17 nM; pKi [24]: 8.46
COc1cc(Cl)c(-c2c(C)nn3c(NCC(C)NC4CCOCC4)cc(C)nc23)c(Cl)c1 (racemic) | 8.30 | – | – | – | – | – | 10 | –
